Assay results: ChEMBL document CHEMBL4177714, “Assessment of a pretomanid analogue library for African trypanosomiasis: Hit-to-lead studies on 6-substituted 2-nitro-6,7-dihydro-5H-imidazo[2,1-b][1,3]thiazine 8-oxides” (Bioorg Med Chem Lett, 2018)
Values after ≈ are worked out from the molar mass of the structure shown. Values belong to the molecule of their own block, whether it stands above or below them.

Columns and labels:
[1] = system: Trypanosoma brucei brucei; assay: Antitrypanosomal activity against Trypanosoma brucei brucei TREU 667 infected in Swiss Webster mouse assessed as infection cure rate at 200 mg/kg, po qd for 5 days; type: functional
[2] = Selectivity index, ratio of IC50 for cytotoxicity against mouse L929 cells to IC50 for antitrypanosomal activity against Trypanosoma brucei brucei 427 bloodstream forms; type: toxicity, cell-based; conditions: read-out: Ratio IC50
[3] = Apparent permeability in MDCK2-MDR1 cells at 3 uM incubated over 150 mins at 37 degC by LC-MS/MS method; type: ADME, cell-based, Canis lupus familiaris; conditions: dog, MDCK-MDR1
How it was run: (§1)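 MDCK-MDR1 monolayer, apical-to-basolateral transport of compound at 3 μM, run with and without P-gp inhibitor GF120918 (2 μM). Apparent permeability (Papp) recorded; absorption quotient AQ = (Papp+918 − Papp)/Papp+918. Propranolol served as CNS-positive reference.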

Mus musculus = assay: Time duration during which drug level in brain stays at or above MIC for antitrypanosomal activity against Trypanosoma brucei brucei TREU 667 infected in Webster mouse at 25 mg/kg, po bid; type: ADME, organism-based; conditions: in vivo
[4] = system: Trypanosoma brucei brucei; assay: Antitrypanosomal activity against Trypanosoma brucei brucei 427 bloodstream forms; type: functional, organism-based
How it was run: (§2)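 IC50 for growth inhibition of T. b. brucei 427, with cytotoxicity measured against human lung fibroblasts (MRC-5). Means of two or more independent experiments. Selectivity index is MRC-5 IC50 over T. b. brucei IC50.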

[5] = system: Trypanosoma brucei brucei; assay: Antitrypanosomal activity against Trypanosoma brucei brucei TREU 667 infected in Swiss Webster mouse assessed as infection cure rate at 25 mg/kg, po qd for 7 days starting 21 days post-infection (reference value: 0%); type: functional
[6] = Half life in mouse liver S9 subcellular fraction; type: ADME
How it was run: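 Metabolic stability: compounds incubated 1 h with CD-1 mouse liver S9 subcellular fractions; half-life derived.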

[7] = system: Trypanosoma brucei brucei; assay: Antitrypanosomal activity against Trypanosoma brucei brucei TREU 667 infected in Swiss Webster mouse assessed as infection cure rate at 10 mg/kg, ip administered as single dose on day 4 post-infection (reference value: 0%); type: functional
How it was run: (§3)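 CNS (stage 2) model: mice infected with T. b. brucei TREU 667. Berenil given as a single i.p. dose of 10 mg/kg on day 4 or on day 21 post-infection. Cure rate and mean relapse time recorded against vehicle-treated controls.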

[8] = system: Trypanosoma brucei brucei; assay: Antitrypanosomal activity against Trypanosoma brucei brucei TREU 667 infected in Swiss Webster mouse assessed as mean relapse time at 10 mg/kg, ip administered as single dose on day 21 post-infection (reference value: 31 days); type: functional; how it was run: as §3
[9] = system: Trypanosoma brucei brucei; assay: Antitrypanosomal activity against Trypanosoma brucei brucei TREU 667 infected in Swiss Webster mouse assessed as infection cure rate at 10 mg/kg, ip administered as single dose on day 21 post-infection (reference value: 0%); type: functional; how it was run: as §3
[10] = Ratio of drug level in brain to plasma in CD1 mouse at 78 mg/kg, po after 0.25 to 24 hrs by LC-MS/MS method; type: ADME, organism-based; conditions: read-out: BPR
[11] = Selectivity index, ratio of IC50 for cytotoxicity against human MRC5 cells to IC50 for antitrypanosomal activity against Trypanosoma brucei brucei 427 bloodstream forms; type: toxicity, cell-based; conditions: read-out: Ratio IC50; how it was run: as §2
[12] = Absorption quotient in MDCK2-MDR1 cells assessed as (Papp + GF120918 - Papp)/(Papp + GF120918) ratio at 3 uM incubated over 150 mins at 37 degC in presence of P-gp inhibitor GF120918 by LC-MS/MS method; type: ADME, cell-based, Canis lupus familiaris; conditions: dog, mdck-mdr1, 2.5 h; how it was run: as §1

SMILES: CSc1ccc(OCc2ncc([N+](=O)[O-])n2C)cc1 [FEXINIDAZOLE]
- Activity [1]: 88%

SMILES: O=[N+]([O-])c1cn2c(n1)OC[C@@H](Oc1cc(-c3ccc(C(F)(F)F)nc3)ccn1)C2
- selectivity ratio [2]: > 3.6

- Papp A→B at 2.5 h, 3 µM [3]: 7.4 ×10⁻⁶ cm/s
SMILES: O=[N+]([O-])c1cn2c(n1)OCC(COc1ccc(-c3ccc(OC(F)(F)F)cc3)nc1)C2 (stereo not given)
- selectivity ratio [2]: > 12

- Time (Mus musculus): 24 h
- IC50 [4]: 0.29 µg/mL (≈ 0.79 µM)
SMILES: CC1(C)OB(O)c2cc(NC(=O)c3ccc(F)cc3C(F)(F)F)ccc21 [ACOZIBOROLE]
- Activity [5]: 100%

- t1/2 [6]: 67 min
SMILES: O=[N+]([O-])c1cn2c(n1)SC(COCc1ccc(OCc3ccccc3)cc1)C2 (stereo not given)
- selectivity ratio [2]: > 22

- Papp A→B at 2.5 h, 3 µM [3]: 11.7 ×10⁻⁶ cm/s
SMILES: O=[N+]([O-])c1cn2c(n1)OCC(COc1ccc(-c3ccc(C(F)(F)F)cc3)nc1)C2 (stereo not given)
- selectivity ratio [2]: > 36

- Time (Mus musculus): 12 h
SMILES: O=C(Nc1ccc2c(c1)B(O)OC2)c1ccc(F)cc1C(F)(F)F

- t1/2 [6]: 38 min
SMILES: CN1CC(OCc2ccc(OCc3ccccc3)cc2)Cn2nc([N+](=O)[O-])cc21 (stereo not given)
- selectivity ratio [2]: > 3.3

SMILES: CC(=O)NCC(=O)O.CC(=O)NCC(=O)O.N=C(N)c1ccc(/N=N/Nc2ccc(C(=N)N)cc2)cc1 [DIMINAZENE DIACETURATE]
- Activity [7]: 100%
- Time [8]: 41 days
- Activity [9]: 0%

SMILES: O=[N+]([O-])c1cn2c(n1)[S@+]([O-])C[C@@H](OCc1ccc(OC(F)(F)F)cc1)C2
- selectivity ratio [2]: > 143

- Papp A→B at 2.5 h, 3 µM [3]: 3.69 ×10⁻⁶ cm/s
SMILES: O=[N+]([O-])c1cn2c(n1)S(=O)(=O)CC(OCc1ccc(OCc3ccccc3)cc1)C2 (stereo not given)
- selectivity ratio [2]: > 303

- Kp [10]: 2 to 3
SMILES: O=[N+]([O-])c1cn2c(n1)OC[C@@H](NCc1ccc(OC(F)(F)F)cc1)C2
- selectivity ratio [2]: > 13

SMILES: O=[N+]([O-])c1cn2c(n1)[S+]([O-])CC(OCc1ccc(OC(F)(F)F)cc1)C2 (stereo not given)
- selectivity ratio [2]: > 63

SMILES: O=[N+]([O-])c1cn2c(n1)[S+]([O-])CC(OCc1ccc(OCc3ccccc3)cc1)C2 (stereo not given)
- selectivity ratio [2]: > 667

- Papp A→B at 2.5 h, 3 µM [3]: 3.5 ×10⁻⁶ cm/s
SMILES: O=[N+]([O-])c1cn2c(n1)OC[C@@H](OCC#Cc1ccc(-c3ccc(C(F)(F)F)cc3)cn1)C2
- selectivity ratio [2]: > 19

SMILES: O=[N+]([O-])c1cn2c(n1)S(=O)(=O)CC(OCc1ccc(OC(F)(F)F)cc1)C2 (stereo not given)
- selectivity ratio [2]: > 11

SMILES: O=[N+]([O-])c1cn2c(n1)OC[C@@H](OCCCc1ccc(-c3ccc(Oc4ccc(C(F)(F)F)cc4)cc3)cc1)C2
- selectivity ratio [2]: > 43

- t1/2 [6]: 50 min
SMILES: CC1(COCc2ccc(OCc3ccccc3)cc2)Cn2cc([N+](=O)[O-])nc2[S+]1[O-] (stereo not given)
- selectivity ratio [2]: > 77

SMILES: O=[N+]([O-])c1cn2c(n1)[S+]([O-])CC(OCc1ccc(-c3ccc(OC(F)(F)F)cc3)cn1)C2 (stereo not given)
- selectivity ratio [11]: > 500

SMILES: COc1ccc(-c2ccc(O[C@@H]3COc4nc([N+](=O)[O-])cn4C3)nc2)cn1
- selectivity ratio [2]: > 3.7

- t1/2 [6]: 31 min
- Ratio [12]: 0
SMILES: CC1(COCc2ccc(OCc3ccccc3)cc2)Cn2cc([N+](=O)[O-])nc2S1 (stereo not given)
- selectivity ratio [2]: > 4.5
